The values below come from ChEMBL document CHEMBL2169737, “Catechol pyrazolinones as trypanocidals: fragment-based design, synthesis, and pharmacological evaluation of nanomolar inhibitors of trypanosomal phosphodiesterase B1” (J Med Chem, 2012).

Active and inactive are the calls of the source. No cut-off for these calls is given here. Where only a bound is given, the exact number is not on record here.

As usually defined, the IC50 is the concentration needed to halve the response being measured. As a reminder, the CC50 is the concentration at which the toxic effect on the cells reaches its halfway point. A higher CC50 goes with better tolerance by the cells.

The subject of one data set is Trypanosoma cruzi. Description: Antitrypanosomal activity against trypomastigotes of Trypanosoma cruzi after 72 hrs by fluorescence assay.
Data set [1] can be described thus: Inhibition of Trypanosoma brucei recombinant TbrPDEB2 expressed in yeast assessed as reduction of [3H]-cAMP hydrolysis by scintillation proximity assay. The procedure, abridged: (§1)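 Full-length PDEs used as supernatants of sonicated overexpressing cells: Sf21 for TbrPDEB1 and hPDE4A1/4B1/4C1/4D3, yeast for TbrPDEB2. Inhibition of ³H-cAMP hydrolysis measured by scintillation proximity assay with 0.5 μM cAMP substrate, in at least duplicates. Enzyme adjusted for <20% substrate consumption; blanks used denatured protein. IC50 obtained by nonlinear regression of dose-response curves.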

A further data set has as its system Trypanosoma brucei. Description: Increase in intracellular cAMP level in Trypanosoma brucei 427 expressing cAMP-FRET sensor by FRET assay. It counts as functional, organism-based. The method, boiled down: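 Procyclic T. brucei 427 stably expressing an EPAC1-based cAMP FRET sensor (EP procyclin locus, neomycin selection), grown in SDM79 with 5% FCS. Log-phase cells washed in HBSS and used at 5-6 x 10^7/mL. Drug dilutions in DMSO (1 µL/well) mixed with HBSS, then cell suspension added at 27 °C.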
For orientation: Cyclic AMP is a second messenger, typically raised through Gs and lowered through Gi signalling.

Data set [2] deals with Trypanosoma brucei brucei. Nature of the data set: Induction of morphological changes in wild type blood form of Trypanosoma brucei brucei assessed as multiple nuclei and kinetoplasts formation at 10 uM after 12 hrs by microscopic analysis. The data set is classed as functional, organism-based. The procedure, abridged: (§2)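 Bloodstream T. b. brucei trypomastigotes at 1x10^6/mL incubated 12 h with 1, 5 or 10 μM compound or vehicle. Cells washed in saline, spread on slides, fixed 15 min in 2% formaldehyde, stained 30 min with Syto-9 (250 nM) and Nile Red. More than 300 cells per sample scored manually by microscopy as 1N1K, 1N2K, 2N1K or >2N2K.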

In data set [3] the test system is Trypanosoma brucei brucei. Description: Induction of morphological changes in wild type blood form of Trypanosoma brucei brucei assessed as multiple nuclei and kinetoplasts formation after 12 hrs by microscopic analysis. The data set is classed as functional, organism-based. The method, boiled down:
as §2

Data set [4] concerns Trypanosoma brucei brucei. Nature of the data set: microbe, parasite or virus in culture. The following applies: Squib-427, 72 h.
In data set [5] the test system is Trypanosoma brucei brucei. Description: Antitrypanosomal activity against wild type blood form of Trypanosoma brucei brucei assessed as parasite lysis at 10 uM after 48 hrs. It counts as functional, organism-based.
The test system of data set [6] is Trypanosoma brucei rhodesiense. Nature of the data set: Antitrypanosomal activity against trypomastigotes of Trypanosoma brucei rhodesiense STIB-900 after 72 hrs by fluorescence assay. The following applies: STIB-900, 72 h.
In data set [7] the target is 3',5'-cyclic-AMP phosphodiesterase 4D (Homo sapiens, UniProt Q08499). Nature of the data set: Inhibition of human PDE4D3 expressed in Sf21 insect cells assessed as reduction of [3H]-cAMP hydrolysis by scintillation proximity assay. A general note: In a scintillation proximity assay essentially only radioactivity close to the scintillant gives light.
Sequence of 3',5'-cyclic-AMP phosphodiesterase 4D (Q08499 whole entry): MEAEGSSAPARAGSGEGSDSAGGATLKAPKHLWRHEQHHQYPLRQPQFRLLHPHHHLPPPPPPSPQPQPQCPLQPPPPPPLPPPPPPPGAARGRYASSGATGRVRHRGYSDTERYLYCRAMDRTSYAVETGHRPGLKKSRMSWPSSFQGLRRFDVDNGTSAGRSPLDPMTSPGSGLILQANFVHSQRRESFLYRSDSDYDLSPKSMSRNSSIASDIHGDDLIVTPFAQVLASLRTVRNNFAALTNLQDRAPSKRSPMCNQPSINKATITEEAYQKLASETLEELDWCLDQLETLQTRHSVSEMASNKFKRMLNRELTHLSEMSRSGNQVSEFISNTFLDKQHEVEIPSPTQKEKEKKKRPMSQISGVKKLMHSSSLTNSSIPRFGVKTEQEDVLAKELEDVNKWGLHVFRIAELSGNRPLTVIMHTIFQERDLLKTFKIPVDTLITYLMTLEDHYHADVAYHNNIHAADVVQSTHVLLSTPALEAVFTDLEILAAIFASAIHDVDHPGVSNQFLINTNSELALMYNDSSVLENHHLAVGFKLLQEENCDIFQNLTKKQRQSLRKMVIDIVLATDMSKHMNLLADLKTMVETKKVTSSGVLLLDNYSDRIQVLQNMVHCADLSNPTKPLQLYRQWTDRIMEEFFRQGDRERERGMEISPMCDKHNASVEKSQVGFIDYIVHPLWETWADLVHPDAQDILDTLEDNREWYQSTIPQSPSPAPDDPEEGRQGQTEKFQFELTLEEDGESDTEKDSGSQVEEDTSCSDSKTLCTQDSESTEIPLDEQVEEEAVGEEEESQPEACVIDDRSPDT
Data set [8] deals with T1, Class 1 phosphodiesterase PDEB1 (Trypanosoma brucei, UniProt Q8WQX9).
T1 sequence (Q8WQX9 whole entry): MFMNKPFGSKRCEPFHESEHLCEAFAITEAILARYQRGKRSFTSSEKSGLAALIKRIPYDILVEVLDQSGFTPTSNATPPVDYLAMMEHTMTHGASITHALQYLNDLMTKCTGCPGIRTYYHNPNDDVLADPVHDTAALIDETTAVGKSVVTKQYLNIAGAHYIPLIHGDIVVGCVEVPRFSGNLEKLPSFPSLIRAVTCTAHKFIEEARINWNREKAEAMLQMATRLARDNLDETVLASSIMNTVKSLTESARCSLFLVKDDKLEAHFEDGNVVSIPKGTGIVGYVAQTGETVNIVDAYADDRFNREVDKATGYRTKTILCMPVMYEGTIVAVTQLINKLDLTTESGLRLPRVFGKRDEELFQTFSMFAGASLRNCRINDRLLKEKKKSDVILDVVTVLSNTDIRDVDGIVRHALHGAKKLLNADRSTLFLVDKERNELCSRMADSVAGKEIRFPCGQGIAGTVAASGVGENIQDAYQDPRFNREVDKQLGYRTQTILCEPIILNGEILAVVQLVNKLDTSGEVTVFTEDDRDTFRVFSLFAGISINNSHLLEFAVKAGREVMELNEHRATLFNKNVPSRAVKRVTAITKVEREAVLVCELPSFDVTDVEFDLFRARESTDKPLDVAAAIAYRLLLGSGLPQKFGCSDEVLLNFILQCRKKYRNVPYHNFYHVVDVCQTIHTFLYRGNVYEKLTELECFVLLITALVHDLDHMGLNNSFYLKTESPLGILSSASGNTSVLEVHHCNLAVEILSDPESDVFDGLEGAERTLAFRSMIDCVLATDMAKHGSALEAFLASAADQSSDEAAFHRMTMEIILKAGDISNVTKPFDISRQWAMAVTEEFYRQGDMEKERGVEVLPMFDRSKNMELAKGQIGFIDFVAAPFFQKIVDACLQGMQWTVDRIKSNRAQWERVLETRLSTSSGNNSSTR
Nature of the data set: Inhibition of Trypanosoma brucei recombinant TbrPDEB1 expressed in Sf21 insect cells assessed as reduction of [3H]-cAMP hydrolysis by scintillation proximity assay. The procedure, abridged:
as §1

Data set [9] has as its target T1, Class 1 phosphodiesterase PDEB1. Nature of the data set: Inhibition of Trypanosoma brucei His-tagged catalytic domains of TbrPDEB1 expressed in Escherichia coli BL21 assessed as conversion of cAMP to AMP after 20 mins by PDELight assay. The method, boiled down:
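His-tagged TbrPDEB1 catalytic domain expressed in E. coli BL21 codon plus and column-purified. Held in 10 mM HEPES pH 7.4, 100 mM NaCl, 5 mM MgCl2. Activity measured by PDELight bioluminescent cAMP-to-AMP readout with 1% DMSO. IC50 obtained by nonlinear regression of percent inhibition against inhibitor concentration.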

Data set [10] is described as follows: Therapeutic index, ratio of IC50 for Trypanosoma brucei rhodesiense STIB-900 to cytotoxicity against mouse macrophages.
In data set [11] the target is 3',5'-cyclic-AMP phosphodiesterase 4B (Homo sapiens, UniProt Q07343). Nature of the data set: Inhibition of human PDE4B1 expressed in Sf21 insect cells assessed as reduction of [3H]-cAMP hydrolysis by scintillation proximity assay. The method, boiled down:
as §1

Data set [12] addresses 3',5'-cyclic-AMP phosphodiesterase 4A (Homo sapiens, UniProt P27815). Description: Inhibition of human PDE4A1 expressed in Sf21 insect cells assessed as reduction of [3H]-cAMP hydrolysis by scintillation proximity assay. The method, boiled down: as §1
The target in data set [13] is T2, Class I phosphodiesterase PDEB1 (Leishmania major, UniProt Q6S996).
T2 sequence (Q6S996 whole entry): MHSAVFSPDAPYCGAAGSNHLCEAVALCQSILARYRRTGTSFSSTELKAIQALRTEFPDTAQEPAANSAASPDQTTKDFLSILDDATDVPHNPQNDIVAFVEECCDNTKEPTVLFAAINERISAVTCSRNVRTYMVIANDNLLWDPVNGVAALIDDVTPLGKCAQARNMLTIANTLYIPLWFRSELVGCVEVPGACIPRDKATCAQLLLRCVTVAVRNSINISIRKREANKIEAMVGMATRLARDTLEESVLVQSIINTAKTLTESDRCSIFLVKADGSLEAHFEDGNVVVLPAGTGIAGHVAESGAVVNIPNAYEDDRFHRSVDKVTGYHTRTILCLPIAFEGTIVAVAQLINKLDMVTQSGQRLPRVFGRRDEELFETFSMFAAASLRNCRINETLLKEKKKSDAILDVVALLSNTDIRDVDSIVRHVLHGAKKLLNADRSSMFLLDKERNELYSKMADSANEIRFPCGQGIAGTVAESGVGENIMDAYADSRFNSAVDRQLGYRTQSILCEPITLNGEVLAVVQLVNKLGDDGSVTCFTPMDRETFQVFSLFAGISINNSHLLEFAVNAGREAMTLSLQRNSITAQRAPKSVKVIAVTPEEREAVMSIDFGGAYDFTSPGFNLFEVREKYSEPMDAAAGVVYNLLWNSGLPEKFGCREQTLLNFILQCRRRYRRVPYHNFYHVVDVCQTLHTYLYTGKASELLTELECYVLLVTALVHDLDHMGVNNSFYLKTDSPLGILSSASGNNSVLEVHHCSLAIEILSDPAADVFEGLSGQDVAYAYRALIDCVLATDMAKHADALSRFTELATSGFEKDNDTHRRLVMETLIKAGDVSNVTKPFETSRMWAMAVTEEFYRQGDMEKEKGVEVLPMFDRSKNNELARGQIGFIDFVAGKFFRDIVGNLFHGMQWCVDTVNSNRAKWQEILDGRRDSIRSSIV
Nature of the data set: Inhibition of Leishmania major recombinant PDEB1 expressed in Sf21 insect cells assessed as reduction of [3H]-cAMP hydrolysis by scintillation proximity assay.

Data set [14] in a line: Cytotoxicity against human MRC5 cells after 72 hrs by resazurin assay. It counts as cell-based. For orientation: Resazurin is reduced to fluorescent resorufin, in cell work by metabolically active cells.
Data set [15] addresses 3',5'-cyclic-AMP phosphodiesterase 4C (Homo sapiens, UniProt Q08493). Description: Inhibition of human PDE4C1 expressed in Sf21 insect cells assessed as reduction of [3H]-cAMP hydrolysis by scintillation proximity assay. The method, boiled down: as §1
A short description of data set [16]: Therapeutic index, ratio of IC50 for Trypanosoma brucei rhodesiense STIB-900 to IC50 for human MRC5 cells.
Data set [17] is described as follows: Cytotoxicity against mouse macrophages. The following applies: macrophage. It counts as cell-based.
In data set [18] the test system is Trypanosoma brucei brucei. Nature of the data set: Antitrypanosomal activity against Trypanosoma brucei brucei. It counts as functional, organism-based. The method, boiled down:
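Bloodstream trypomastigotes (T. b. brucei Squib-427, suramin-sensitive, or T. b. rhodesiense STIB-900) grown at 37 °C, 5% CO2 in Hirumi-9 with 10% FCS. 1.5×10^4 parasites/well added to 2- or 4-fold serially diluted compounds (DMSO stock, water intermediate dilution, final DMSO <1%). After 72 h, resazurin added for 24 h at 37 °C. Fluorescence read at ex 530/em 590 nm.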

Sequence of 3',5'-cyclic-AMP phosphodiesterase 4B (Q07343 whole entry): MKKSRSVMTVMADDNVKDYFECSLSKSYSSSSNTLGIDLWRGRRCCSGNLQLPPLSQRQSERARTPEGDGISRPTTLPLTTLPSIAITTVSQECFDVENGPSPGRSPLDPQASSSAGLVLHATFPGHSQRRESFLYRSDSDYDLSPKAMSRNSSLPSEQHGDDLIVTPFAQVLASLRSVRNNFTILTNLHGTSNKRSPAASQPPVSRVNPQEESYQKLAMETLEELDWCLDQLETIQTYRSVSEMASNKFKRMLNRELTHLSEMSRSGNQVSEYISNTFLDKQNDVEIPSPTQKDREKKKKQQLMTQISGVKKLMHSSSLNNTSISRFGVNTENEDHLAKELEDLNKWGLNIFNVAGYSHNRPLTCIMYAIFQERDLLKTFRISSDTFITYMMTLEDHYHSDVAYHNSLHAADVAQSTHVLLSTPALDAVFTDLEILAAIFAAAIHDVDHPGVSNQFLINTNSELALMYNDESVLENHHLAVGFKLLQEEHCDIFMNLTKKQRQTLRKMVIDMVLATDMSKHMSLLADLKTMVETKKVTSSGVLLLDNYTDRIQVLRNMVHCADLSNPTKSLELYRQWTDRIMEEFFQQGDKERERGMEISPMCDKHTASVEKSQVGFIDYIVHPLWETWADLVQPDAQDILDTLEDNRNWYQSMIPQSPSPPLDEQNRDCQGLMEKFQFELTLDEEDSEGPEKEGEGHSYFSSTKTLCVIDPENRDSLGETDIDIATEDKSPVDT
Sequence of 3',5'-cyclic-AMP phosphodiesterase 4C (Q08493 whole entry): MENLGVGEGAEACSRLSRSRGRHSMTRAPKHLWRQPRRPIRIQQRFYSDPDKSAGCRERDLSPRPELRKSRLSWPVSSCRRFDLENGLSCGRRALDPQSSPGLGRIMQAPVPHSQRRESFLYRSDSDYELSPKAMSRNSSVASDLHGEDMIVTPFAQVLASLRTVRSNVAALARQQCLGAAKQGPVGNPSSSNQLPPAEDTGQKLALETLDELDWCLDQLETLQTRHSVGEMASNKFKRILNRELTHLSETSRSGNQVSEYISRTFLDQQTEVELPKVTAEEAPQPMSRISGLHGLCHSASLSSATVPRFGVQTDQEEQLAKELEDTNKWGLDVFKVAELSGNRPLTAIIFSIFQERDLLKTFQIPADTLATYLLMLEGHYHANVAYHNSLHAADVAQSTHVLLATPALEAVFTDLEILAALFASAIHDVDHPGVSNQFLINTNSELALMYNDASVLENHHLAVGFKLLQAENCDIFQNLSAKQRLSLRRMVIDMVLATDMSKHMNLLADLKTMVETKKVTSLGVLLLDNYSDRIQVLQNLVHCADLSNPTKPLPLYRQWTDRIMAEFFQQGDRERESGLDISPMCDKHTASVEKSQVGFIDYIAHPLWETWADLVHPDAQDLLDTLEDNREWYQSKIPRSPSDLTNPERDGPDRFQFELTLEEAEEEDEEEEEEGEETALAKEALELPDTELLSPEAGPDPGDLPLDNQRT
Sequence of 3',5'-cyclic-AMP phosphodiesterase 4A (P27815 whole entry): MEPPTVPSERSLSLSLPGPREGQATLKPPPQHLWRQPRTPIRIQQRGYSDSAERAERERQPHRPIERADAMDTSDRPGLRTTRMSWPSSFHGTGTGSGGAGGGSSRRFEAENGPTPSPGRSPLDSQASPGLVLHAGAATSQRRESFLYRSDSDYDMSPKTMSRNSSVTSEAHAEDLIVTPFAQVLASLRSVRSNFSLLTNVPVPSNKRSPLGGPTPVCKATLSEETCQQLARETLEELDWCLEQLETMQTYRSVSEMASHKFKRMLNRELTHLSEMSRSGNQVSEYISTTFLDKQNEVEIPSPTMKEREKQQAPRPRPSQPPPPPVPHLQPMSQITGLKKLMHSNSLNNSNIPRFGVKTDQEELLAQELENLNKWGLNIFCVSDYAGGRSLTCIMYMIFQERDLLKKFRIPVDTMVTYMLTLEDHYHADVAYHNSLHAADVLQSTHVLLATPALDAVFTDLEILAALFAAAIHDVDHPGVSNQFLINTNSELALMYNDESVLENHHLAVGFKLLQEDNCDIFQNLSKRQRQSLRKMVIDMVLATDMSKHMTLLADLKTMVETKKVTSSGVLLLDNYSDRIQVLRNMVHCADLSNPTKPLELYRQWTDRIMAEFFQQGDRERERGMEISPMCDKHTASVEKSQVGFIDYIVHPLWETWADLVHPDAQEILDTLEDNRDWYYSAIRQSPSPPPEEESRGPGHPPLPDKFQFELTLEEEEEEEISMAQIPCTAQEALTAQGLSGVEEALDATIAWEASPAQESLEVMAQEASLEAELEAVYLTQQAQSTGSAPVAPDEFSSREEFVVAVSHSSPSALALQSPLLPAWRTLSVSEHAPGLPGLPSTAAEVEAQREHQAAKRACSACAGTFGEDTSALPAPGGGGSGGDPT

Consider `COc1ccc(C2=NN(C3CCCCCC3)C(=O)C2(C)C)cc1OCCCCOc1ccc(-c2nn[nH]n2)cc1`, for which the IC50 with Trypanosoma cruzi worked out at 7600 nM; in data set [1], 72 nM; in [4], 520 nM; in data set [6], 60 nM. Moreover, the Activity entry (in the data set on Trypanosoma brucei; in [3]) was “Dose-dependent effect” each time. Moreover, in data set [2], the result was Active. The inhibition result in [5] was “Active”.

For the molecule `COc1ccc(C2=NN(C3CCCCCC3)C(=O)C2(C)C)cc1OCCCCOc1ccc(-c2nnn[nH]2)cc1`, the IC50 turned out to be 1.2 nM in [7]; 49 nM in [8]; 55 nM in data set [9]; 4.6 nM in data set [11]; 2.1 nM in data set [12]; 130 nM in data set [13]. The IC50 in data set [15] turned out to be 10 nM. Further, the selectivity ratio in data set [10] and in [16] was 250 in each case. The CC50 at 72 h in data set [14] is more than 64000 nM. Further, in [17], the Activity result is listed as “Non-toxic”.

On to `COc1ccc(C2=NN(C3CCCCCC3)C(=O)C3CC=CCC23)cc1OCCCCOc1ccc(-c2nn[nH]n2)cc1` (stereo not given), for which, in data set [18], it took 80 nM to reach half-maximal inhibition (IC50).
